IMP-1 inh: inhibitors of Pseudomonas aeruginosa IMP-1 metallo-beta-lactamase; purified IMP-1, nitrocefin hydrolysis, epi-absorbance fluorescence; inhibition, % at 5.6 µM; 290,000 compounds, 0.45% hits; AID 1556;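 active = inhibition above the mean plus 3 SD of all compounds in the same screening run, cut at about 4.5% in these data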;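 also: 0% = IMP-1 with DMSO and 100% = DMSO wells lacking enzyme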
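System: Purified IMP-1 | Read-out basis: Percent enzyme inhibition | Controls: IMP-1 with DMSO as 0%, enzyme-free DMSO as 100% | Replicates: One well per compound | Doses: 5.6 µM nominal single concentration | Detection: Epi-absorbance fluorescence, 480 nm excitation, 530 nm emission | Incubation: 25 °C, 15 min preincubation, 25 min reaction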
HCV NS3 hel inh: inhibitors of Hepatitis C virus NS3 helicase | NS3 helicase DNA unwinding, Cy5 molecular beacon fluorescence | inhibition, % at 10.9 µM | 290,000 compounds, 0.56% hits | AID 1800;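 active = inhibition above the mean of all tested compounds plus 3 SD, set per campaign, cut at about 35% in these data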;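 also: 0% = DMSO wells and 100% = thioflavine S control wells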
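System: NS3 helicase fragment of HCV / Schedule: 1 h at 25 °C / Control set: DMSO alone as 0% and 110 µM thioflavine S as 100% / Reagent: Cy5/quencher beacon DNA duplex and ATP to start / Technique: Cy5 fluorescence / Replication: singlicate / Evaluation: % inhibition of end-to-start signal ratio versus controls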
VIM-2 inhibitor: blocks Pseudomonas aeruginosa VIM-2 metallo-beta-lactamase. inhibition, % at 5.6 µM. purified VIM-2, nitrocefin hydrolysis, epi-absorbance fluorescence. 290,000 compounds, 0.89% hits;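 active = inhibition above the mean of all tested compounds plus 3 SD, cutoff set per screening run, cut at about 7.5% in these data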;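 also: red hydrolysis product quenches plate fluorescence so inhibitors raise well fluorescence; 0% = enzyme with DMSO and 100% = DMSO without enzyme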
FID counter: counter-screen for HCV NS3 helicase inhibitors: DNA intercalator displacement. DNA fluorescent intercalator displacement, fluorescence. inhibition, % at 7.9 µM. 290,000 compounds, 0.17% hits. AID 1845; in the data active = inhibition above about 37%;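 also: 0% = vehicle and 100% = reference compound; higher means more ethidium bromide displaced from hairpin DNA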
The depositor's hits bear a star. Rows were chosen to be rich in hits. Some 1.9% of all compounds tested hit in one or more screens of this group.

SMILES	IMP-1 inh	HCV NS3 hel inh	VIM-2 inhibitor	FID counter
N#CCc1nn2c(-c3ccccc3)ccnc2c1C#N	1.3	26.8	-0.8	-8.0
Cc1cccc(N2C(=O)C(O)=C(C(=O)c3cccs3)C2c2ccc(F)cc2)n1 (configuration not stated)	-2.8	13.0	1.3	-25.3
Cc1sc2ncnc(NCC(c3ccccc3)N(C)C)c2c1C (configuration not stated)	-2.8	-6.5	8.7*	1.3
COc1ccc(N2C(=O)[C@@H]3[C@H](C2=O)[C@H]2c4ccccc4C=CN2[C@@H]3C(=O)Nc2ccccc2)cc1	42.1*	13.1	1.1	-6.7
CCc1nc2ccc(C(=O)N3CCN(c4ccccc4)CC3)cc2nc1CC	-0.8	-10.2	-3.9	-61.7
COc1ccc(CCN2C(=NC(=O)CC(C)C)SC3CS(=O)(=O)CC32)cc1OC (configuration not stated)	0.5	17.0	-0.3	-37.2
COc1ccc(CNS(=O)(=O)c2ccc3c(c2)N(C(C)=O)CC(C)S3)cc1 (configuration not stated)	-2.8	-12.5	-1.3	-28.8
O=C1c2ccccc2NC2(CCCC2)N1O	-2.6	3.1	-2.4	-5.8
O=C(N/N=C/C(Br)=C/c1ccccc1)c1ccc([N+](=O)[O-])cc1	42.2*	3.4	0.3	-0.1
Cc1ccc(C(=O)C2CCN(CC(=O)NC3CCCC3)CC2)cc1	-2.0	2.2	0.1	-9.1
Cn1c2ccccc2c2nnc(SCC(=O)NC3CC3)nc21	1.1	-5.2	9.2*	-5.8
Cc1oc2c(C)c3oc(=O)c(CCC(=O)O)c(C)c3cc2c1-c1ccccc1	0.1	-24.6	6.8	-26.6
Cc1nc(NC(=O)CC(C)C)sc1-c1csc(Nc2ccc(Cl)cc2Cl)n1	0.3	-9.0	-0.1	2.0
C=CCCC(=O)Nc1nc(C)c(-c2csc(Nc3cc(Cl)ccc3OC)n2)s1	6.2*	-7.2	0.1	1.4
COc1ccc(CCCc2nnc(SCc3nc4ccccc4c(=O)[nH]3)n2C)c(C)c1	-3.7	-0.8	-4.8	-10.6
Cc1ccc(S(=O)(=O)Nc2ccccc2N2CCOCC2)cc1	-2.3	3.2	-1.8	-32.0
COC(C(=O)Nc1ccccc1C(=O)N1CCOCC1)c1ccccc1 (configuration not stated)	-1.5	-0.7	-1.3	-3.2
Cc1ccc(C(=O)c2coc3ccc(O)c(Cl)c23)cc1	-3.3	-3.4	0.6	-11.2
CCn1c(=O)c2cc(C(=O)N3CCN(C)CC3)sc2c2ccccc21	-2.4	9.2	9.0*	4.7
Cc1ccc(CC2C(=O)N(c3ncccn3)C(=O)C2C)cc1 (configuration not stated)	4.9*	3.3	0.6	1.5
CCOC(=O)c1c(C)n(C)c2ccc(OCC(O)CN3CCC(C)CC3)cc12 (configuration not stated)	-2.5	-6.2	7.9*	10.9
O=C(CN1CCN(c2ccccn2)CC1)Nc1ccc(OC(F)(F)F)cc1	6.1*	-4.4	-5.1	-24.0
CCNC(=O)c1ccc(C23CC4CC(CC(C4)C2)C3)o1	-2.4	3.9	-2.0	-9.9
O=S(=O)(NC1=NCCC1)c1ccc(F)cc1F	-2.1	-6.4	-1.1	-3.6
CCN(CC)CCN1C(=O)/C(=C\c2ccc(Cl)c([N+](=O)[O-])c2)SC1=Nc1ccc(OC)cc1	-1.1	-64.5	8.0*	27.0
SMILES	IMP-1 inh	HCV NS3 hel inh	VIM-2 inhibitor	FID counter
CCCc1[nH][nH]c(=O)c1C(c1ccccc1)C(C#N)C#N (configuration not stated)	2.5	2.5	9.1*	2.0
CCCCc1ccc(NC(=O)CN2NS(=O)(=O)c3ccccc3C2=O)cc1	5.5*	-0.5	-0.1	-9.6
O=C1SC(c2ccccc2)=C/C1=C\N1CCCCC1	4.8*	25.9	1.9	-8.2
Cc1sc(NC(=O)Cn2[nH]c(=O)c3ccccc3c2=O)nc1-c1ccccc1	-3.5	6.3	-4.6	-17.5
O=C(Cn1cc([N+](=O)[O-])cn1)NC1CCCCCC1	-2.5	-3.7	-0.9	-4.2
COc1cc(OC)cc(C(=O)NCC2CCCN(C(=O)c3csc(C)n3)C2)c1 (configuration not stated)	-2.9	-1.1	-0.9	-10.4
O=C(Cn1cnc2c(cnn2-c2ccc(Cl)cc2)c1=O)NC1CCCCC1	5.4*	11.6	-2.0	-0.4
O=C1OC(c2ccccc2)=C/C1=C/N1CCOCC1	0.9	18.6	-0.6	-4.5
CCOC(=O)c1c(S(=O)(=O)Nc2ccccc2OCC)c(C)n(C)c1C	-3.5	11.1	-1.8	-9.7
Cc1nc(NCC(c2ccccc2)N(C)C)c2c(C)c(C)sc2n1 (configuration not stated)	-5.0	-4.1	7.8*	8.8
Cc1cc(C)nc(-n2nc(C)cc2NC(=O)C(C)C)n1	-3.6	-3.7	1.9	-6.9
COC(=O)c1c(-c2ccc(F)cc2)csc1NC(=O)c1ccco1	-1.8	-1.0	-0.7	-7.3
O=C(CN1CCN(c2ccc(C(F)(F)F)cn2)CC1)Nc1ccc2c(c1)OCO2	-1.4	19.1	-2.8	-8.0
O=C(Nc1ccc(F)c(F)c1)C1CCCN(S(=O)(=O)c2cnc[nH]2)C1 (configuration not stated)	-1.5	-30.1	1.5	-6.4
COc1cc(/C=C2\SC(c3ccc(C)cc3)=NC2=O)cc(OC)c1O	1.6	-5.3	3.7	-9.8
COc1ccc(C(C)=O)cc1CC(=O)NCCCn1ccnc1	4.8*	-18.6	-2.3	0.9
COc1cc(OC)c(OC)cc1/C=C1\Oc2cc(OCC(=O)N3Cc4ccccc4C[C@H]3C(=O)O)ccc2C1=O	3.4	0.0	11.9*	14.1
COc1ccc(NC(=O)NCc2ccncc2)c(OC)c1	-3.0	-0.6	-0.1	0.2
CCCCn1c(N)c(N(CC)C(=O)CN2C(=O)NC(C)(c3ccccc3)C2=O)c(=O)[nH]c1=O (configuration not stated)	-0.8	-4.0	2.0	-20.6
CCCN1CCN(CCCNC(=S)Nc2ccc3nc(N4CCN(CC)CC4)cc(C)c3c2)CC1	-3.7	15.3	0.2	36.7*
CN(CCOc1ccccc1)C(=O)c1ccc(N2CCCC2)c([N+](=O)[O-])c1	-0.8	0.6	-0.7	-26.2
COc1cccc(C(=O)Nc2nnc(CCS(=O)(=O)c3ccc(C)cc3)s2)c1	0.3	-7.3	7.9*	-26.1
Cc1ccc(CCNC(=O)C2CCCN(S(=O)(=O)c3cnc[nH]3)C2)cc1 (configuration not stated)	4.8*	1.2	0.2	0.3
O=C(O)c1cccc2c1/C(=N/Nc1ccc([N+](=O)[O-])cc1[N+](=O)[O-])c1ccccc1-2	-1.6	3.3	2.2	-3.2
O=C(CSc1ccc2nnc(-c3ccccn3)n2n1)Nc1ccccc1	-1.8	16.8	0.0	-6.8
COc1ccc(C(=O)c2c(C)c3ccccc3n2CC(O)CNC(C)C)cc1 (configuration not stated)	1.4	-68.2	-1.3	37.5*
CC(=O)N1c2ccc(C)cc2C(c2ccccc2)CC1C (configuration not stated)	13.8*	8.3	1.0	-32.4
O=C(CN1C(=O)/C(=C2\SC(=S)N(CCS(=O)(=O)O)C2=O)c2ccccc21)Nc1cccc(Br)c1	12.7*	31.8	1.2	57.6*
